# Experimental data as given in paper PMC7854864 (Cell chemical biology, 2020).
# pEC50, pIC50: −log10 of the molar value.
# Columns and labels:
# [1] = tested on: MYC transcriptional activity; assay: MYC luciferase reporter assay in HEK293T cells; assay type: cell-based, human; details: for activity in MYC luciferase reporter assay: dose response, Table S4
# In short: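 HEK293T cells (DMEM, 10% FBS) seeded at 35,000/well and transfected with Lipofectamine 2000 (complexes formed 25 min at room temperature). Reporter: firefly luciferase driven by TATA box plus tandem E-box repeats; negative control lacked response elements. Cells treated with DMSO or test compound (50 μM screen, or dose series) for 24 h. Firefly and Renilla read; blank subtracted, Firefly:Renilla calculated per well, then normalised to vehicle. n=3.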
# [2] = biological target: endogenous c-MYC (Homo sapiens, UniProt P01106); assay: EN4-alkyne-4 enrichment of endogenous MYC in cells; assay type: cell-based; details: 231MFP cells, 50 μM, 4 h, in situ
# Sequence of endogenous c-MYC (P01106 16-454): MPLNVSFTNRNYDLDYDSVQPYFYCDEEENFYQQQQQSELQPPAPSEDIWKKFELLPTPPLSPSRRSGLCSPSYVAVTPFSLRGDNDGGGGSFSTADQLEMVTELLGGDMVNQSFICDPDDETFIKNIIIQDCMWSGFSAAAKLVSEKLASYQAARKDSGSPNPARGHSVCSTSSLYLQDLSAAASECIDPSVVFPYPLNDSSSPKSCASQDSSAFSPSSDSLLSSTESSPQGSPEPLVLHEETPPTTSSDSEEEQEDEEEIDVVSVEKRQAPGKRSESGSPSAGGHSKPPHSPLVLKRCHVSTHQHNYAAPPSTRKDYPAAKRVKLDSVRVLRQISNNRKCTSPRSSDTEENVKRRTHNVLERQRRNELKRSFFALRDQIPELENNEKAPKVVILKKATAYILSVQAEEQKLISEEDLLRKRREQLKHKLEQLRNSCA
# In short: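 231MFP cells at 70% confluency exposed in situ to DMSO or 50 μM alkyne probe for 4 h. Cells lysed by sonication and lysates normalised to 3.2 mg/mL. Probe-labelled proteins conjugated by CuAAC and pulled down. c-MYC in the pulldown detected by blotting; input c-MYC and vinculin also shown. n=3 biological replicates, quantified.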
# [3] = biological target: pure human MYC C171Y mutant protein (Homo sapiens, UniProt P01106, C186Y); assay: Gel-based ABPP with pure C171Y mutant MYC protein; assay type: binding; details: 50 μM, 2 h, 37°C
# Sequence of pure human MYC C171Y mutant protein (P01106 16-454 C186Y): as the sequence (P01106 16-454) above, with C171Y counted along it
# In short: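 Pure human wild-type and C171Y MYC (0.3 μg in 50 μl PBS) labelled directly with alkyne probe (50 μM) for 2 h at 37 °C. Rhodamine-azide (1 μM final) attached by CuAAC, 1 h at room temperature. Samples run on reducing SDS/PAGE (4–20% gels), fixed in acetic acid/ethanol, and imaged by in-gel rhodamine fluorescence; silver stain used for loading.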
# [4] = tested on: 231MFP breast tumor xenograft; assay: 231MFP tumor xenograft study; assay type: in vivo; details: 50 mg/kg ip once per day, started 14 days after implantation, SCID mice
# In short: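 Female C.B17 SCID mice (6–8 weeks) received 1 × 10⁶ 231MFP cells subcutaneously in the flank, suspended in serum-free medium. From 2 weeks after implantation, vehicle (18:1:1 PBS/ethanol/PEG40) or 50 mg/kg test compound was given ip once daily. Tumour size measured weekly by calipers; unpaired two-tailed t-test.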
# [5] = tested on: MIZ1 or ZBTB17; assay: MIZ1/ZBTB17 level with EN4 treatment; assay type: cell-based; details: Fig. S3f
# [6] = tested on: MYC target genes; assay: RNA sequencing of EN4-treated 231MFP cells; assay type: cell-based, human; details: 50 μM, 24 h
# In short: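 231MFP cells seeded in 6 cm dishes and treated with DMSO or 50 μM test compound for 24 h before RNA sequencing. Transcript changes reported as log₂ fold change of treated versus DMSO controls.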
# [7] = biological target: MAX (Homo sapiens, UniProt P61244); assay: Cellular thermal shift assay; assay type: cell-based; details: 231MFP cells, 50 μM, 2 h
# Sequence of MAX (P01106 16-454 partner limits assumed): as the sequence (P01106 16-454) above
# Sequence of MAX (P61244 whole entry): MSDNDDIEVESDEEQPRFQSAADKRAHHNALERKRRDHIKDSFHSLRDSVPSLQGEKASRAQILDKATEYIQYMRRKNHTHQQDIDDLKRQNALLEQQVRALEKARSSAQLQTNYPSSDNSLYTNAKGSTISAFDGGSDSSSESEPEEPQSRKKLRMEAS
# In short: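 231MFP cells at 80% confluence treated with DMSO or 50 μM test compound for 120 min, then resuspended in PBS with protease inhibitors and compound or DMSO kept present. Aliquots heated 3 min at eight temperatures (37.0–58.0 °C), held 3 min at 25 °C, lysed by three liquid-nitrogen freeze-thaw cycles and spun 20,000 g, 20 min, 4 °C. Soluble MAX measured by Western blot with GAPDH as loading control; band intensity quantified.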
# [8] = biological target: pure human MYC protein (Homo sapiens, UniProt P01106); assay: Gel-based ABPP with pure MYC protein; assay type: binding; details: pre-incubation 30 min 37°C, then EN4-alkyne-2 50 μM 2 h
# Sequence of pure human MYC protein (P01106 16-454): as the sequence (P01106 16-454) above
# In short: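 Pure human full-length MYC (0.3 μg in 50 μl PBS) pre-treated with DMSO or test compound for 30 min at 37 °C, then labelled with alkyne probe (50 μM) for 2 h at 37 °C. Rhodamine-azide (1 μM final) attached by CuAAC, 1 h at room temperature. Samples heated at 90 °C for 5 min in reducing Laemmli buffer, run on 4–20% gels, fixed, and read by in-gel fluorescence; silver stain used for loading.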
# [9] = tested on: MYC-transformed mammary epithelial MCF10A cells; assay: Serum-free cell survival, MYC-expressing MCF10A; assay type: cell-based, human; details: 48 h
# In short: (§1)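 MCF10A parental or MYC-overexpressing cells (maintained in DMEM/F12K with 5% horse serum, EGF, cholera toxin, insulin and hydrocortisone) seeded at 40,000/well and allowed to adhere overnight. Treated with DMSO or test compound in serum-free medium for 48 h. Fixed and stained with formalin/Hoechst 33342, then imaged. Survival normalised to the DMSO control of each line set to 1; unpaired two-tailed t-test.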
# [10] = tested on: C171Y FLAG-MYC; assay: MYC luciferase reporter in HEK293T cells expressing C171Y versus WT FLAG-MYC; assay type: cell-based, human; details: 50 μM, 24 h
# In short: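 HEK293T cells seeded at 35,000/well and co-transfected with the MYC E-box luciferase reporter plus 1 μg/well FLAG-eGFP, FLAG-wild-type or FLAG-C171Y c-MYC plasmid (site-directed mutant), using Lipofectamine 2000 at 3:1 to DNA. Treated with DMSO or 50 μM test compound for 24 h. Blank-subtracted Firefly:Renilla expressed relative to DMSO set to 1; FLAG expression checked by Western blot.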
# [11] = biological target: MYC (Homo sapiens, UniProt P01106); assay: Cellular thermal shift assay; assay type: cell-based; details: 231MFP cells, 50 μM, 2 h
# Sequence of MYC (P01106 16-454): as above
# In short: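 231MFP cells (L15, 10% FBS, 37 °C, 0% CO2) at 80% confluence were exposed to test compound or DMSO at 50 μM for 120 min. They were then resuspended in PBS with protease inhibitors, still containing compound or DMSO, and heated for 3 min at eight temperatures (37.0–58.0 °C). After 3 min at 25 °C, cells were freeze-thaw lysed and spun at 20,000 g. Soluble c-MYC, MAX and GAPDH were measured by Western blot densitometry, relative to DMSO.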
# [12] = biological target: C171Y mutant MYC protein (with MAX) (Homo sapiens, UniProt P01106, C186Y); assay: MYC/MAX in vitro DNA binding with C171Y mutant MYC; assay type: biochemical; details: 50 μM
# Sequence of C171Y mutant MYC protein (with MAX) (P01106 16-454 C186Y): as the sequence (P01106 16-454) above, with C171Y counted along it
# In short: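 Plate-based assay adapted from a c-Myc transcription factor kit. Test compound (50 μM; diluted from 50 mM DMSO stock into dPBS) or DMSO pre-incubated with 0.2 μg pure full-length wild-type or C171Y MYC for 30 min at 37 °C. Then 0.2 μg MAX added and the mixture bound to wells coated with the E-box consensus sequence for 1 h. Bound complex detected with primary and secondary antibodies.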
# [13] = biological target: pure human c-JUN protein (Homo sapiens, UniProt P05412); assay: Gel-based ABPP with pure JUN protein; assay type: binding; details: Fig. S3b
# Sequence of pure human c-JUN protein (P05412 whole entry): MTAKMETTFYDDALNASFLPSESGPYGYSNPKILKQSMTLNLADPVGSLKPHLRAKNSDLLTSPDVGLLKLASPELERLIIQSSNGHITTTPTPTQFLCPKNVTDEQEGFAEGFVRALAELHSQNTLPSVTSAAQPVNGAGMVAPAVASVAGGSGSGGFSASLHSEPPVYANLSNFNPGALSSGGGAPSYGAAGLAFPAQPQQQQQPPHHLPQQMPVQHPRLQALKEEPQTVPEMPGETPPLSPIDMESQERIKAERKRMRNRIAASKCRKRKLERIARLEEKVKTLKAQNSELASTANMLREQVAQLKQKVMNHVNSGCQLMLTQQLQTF
# In short: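 Recombinant pure human c-JUN (0.1 μg) was pretreated with DMSO or test compound in 25 μl PBS for 1 h at 37 °C. It was then labeled with 200 nM IA-rhodamine for 1 h at room temperature. Samples were denatured in reducing Laemmli buffer at 90 °C for 5 min, separated on 4–20% SDS/PAGE gels, fixed, and read by in-gel fluorescence.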
# [14] = tested on: 231MFP breast cancer cells; assay: 231MFP cell proliferation; assay type: cell-based, human; details: 50 μM, daily treatment, 72 h
# In short: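 231MFP cells (L15, 10% FBS, 37 °C, 0% CO2) seeded at 15,000/well in serum-containing L-15. Treated the next day with DMSO or test compound, with media and compound replaced daily for 72 h. Wells fixed and stained with 10% formalin plus Hoechst 33342 for 15 min at room temperature in the dark, washed and imaged. Reported as percent proliferation versus DMSO; unpaired two-tailed t-test.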
# [15] = tested on: parental MCF10A cells; assay: Serum-free cell survival, parental MCF10A; assay type: cell-based, human; details: 48 h
# In short: as §1
# [16] = tested on: MYC transcriptional activity; assay: MYC luciferase reporter upon JUN knockdown; assay type: cell-based, human; details: HEK293T, siJUN, 24 h
# [17] = biological target: purified recombinant human MYC/MAX complex (Homo sapiens, UniProt P01106); assay: MYC/MAX in vitro DNA binding to E-box consensus sequence; assay type: biochemical
# Sequence of purified recombinant human MYC/MAX complex (P01106 16-454, one chain of several): as the sequence (P01106 16-454) above
# In short: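 Human full-length c-MYC (0.2 μg) was pre-incubated for 30 min at 37 °C with DMSO or test compound diluted from 50 mM DMSO stock into dPBS. MAX (0.2 μg) was then added, and the mixture was transferred to wells coated with the E-box consensus sequence for 1 h binding. Bound complex was detected with primary and secondary antibodies following a commercial transcription-factor kit protocol. IC50 was derived from the dose-response.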
# [18] = tested on: CDK2, CDC25A and MYC protein levels; assay: Western blotting of MYC transcriptional targets in 231MFP cells; assay type: cell-based, human; details: 50 μM, 36 h
# In short: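 231MFP cells treated with DMSO or 50 μM test compound for 36 h, with medium and treatment replenished at 24 h. CDK2, CDC25A and MYC levels measured by Western blot with vinculin as loading control. n=3 biological replicates; blots quantified; unpaired two-tailed t-test.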
smiles,measurement,setting,value
"C#Cc1ccc(Oc2ccc(OCC)cc2)c(NC(=O)c2ccc(CNC(=O)C=C)cc2)c1 [EN4-alkyne-4, 4-(acrylamidomethyl)-N-(2-(4-ethoxyphenoxy)-5-ethynylphenyl)benzamide]",pEC50,"[1]; Homo sapiens, HEK-293T, read-out: EC50 in MYC luciferase reporter assay",5.85
same,enrichment of endogenous c-MYC versus vehicle,[2],significantly enriched endogenous c-MYC
"CCOc1ccc(Oc2ccccc2NC(=O)c2ccc(CNC(=O)/C=C/C(F)(F)F)cc2)cc1 [EN4–6, (E)-N-(2-(4-ethoxyphenoxy)phenyl)-4-((4,4,4-trifluorobut-2-enamido)methyl) benzamide]",activity in MYC luciferase reporter assay,[1]; HEK293T,loss of activity
"C#CCOc1ccc(NC(=O)c2ccc(CNC(=O)C=C)cc2)c(Oc2ccc(OCC)cc2)c1 [EN4-alkyne-2, 4-(acrylamidomethyl)-N-(2-(4-ethoxyphenoxy)-4-(prop-2-yn-1-yloxy)phenyl) benzamide]",probe labeling of C171Y mutant MYC compared to wild-type,[3],labeling was not observed
C=CC(=O)NCc1ccc(C(=O)Nc2ccccc2Oc2ccc(OCC)cc2)cc1 [EN4],inhibition of MYC transcriptional activity in covalent ligand screen,"[1]; 50 μM, 24 h, HEK293T, Fig. 1b",strongest inhibition
same,tumor growth in vivo,[4],significantly attenuated tumor growth
same,level of MYC binding partner MIZ1 or ZBTB17,[5],upregulation
same,expression of direct MYC target genes and MYC-regulated gene targets,[6],significantly downregulated
same,MAX thermal stability,[7],reduced the thermal stability
same,competition of EN4-alkyne-2 labeling of pure MYC,[8],displaced the labeling of EN4-alkyne-2
same,cell survival of MYC-transformed MCF10A cells,[9],impaired the cell survival
same,MYC inhibitory effect in cells expressing C171Y FLAG-MYC compared to WT FLAG-MYC,[10],significantly attenuated
same,MYC thermal stability,[11],significantly reduced MYC thermal stability
same,inhibition of MYC/MAX DNA binding with C171Y mutant compared to wild-type MYC,[12],significantly attenuated
same,competition against IA-rhodamine labeling of pure JUN,[13],competition of EN4 against labeling of pure JUN protein
same,inhibition of proliferation,[14],> 90%
same,cell survival of parental MCF10A cells,[15],but not parental MCF10A cells
same,inhibition of MYC luciferase reporter activity upon JUN knockdown compared to control cells,[16],comparable inhibitory effects
same,pIC50,"[17]; read-out: 50 % inhibitory concentration (IC50) for MYC/MAX binding to the E-box response element DNA consensus sequence, dose-response, Fig. 1d, pre-incubated with MYC 30 min before MAX",5.17
same,MYC protein levels,[18],substantially reduced
same,protein levels of CDK2 and CDC25A,[18],significantly lowered
"CCOc1ccc(Oc2ccccc2NC(=O)c2ccc(CNC(=O)CC)cc2)cc1 [EN4–18, N-(2-(4-ethoxyphenoxy)phenyl)-4-(propionamidomethyl)benzamide]",activity in MYC luciferase reporter assay,[1]; HEK293T,inhibited MYC luciferase reporter activity
same,inhibition of MYC/MAX DNA binding in vitro,[17]; Fig. S4,significantly inhibits MYC/MAX DNA binding
"CCOc1ccc(Oc2ccccc2NC(=O)c2ccc(CNC(=O)CCl)cc2)cc1 [EN4–3, 4-((2-chloroacetamido)methyl)-N-(2-(4-ethoxyphenoxy)phenyl)benzamide]",activity in MYC luciferase reporter assay,[1]; HEK293T,loss of activity
